# Compound activity (PubChem BioAssay)
# Sampled rows, rich in hits. Any-hit rate of the full collection: about 2%.
# NR2E3 ag-1 = NR2E3 (human) agonism | GST-NR2E3/biotin-RetCOR TR-FRET, 1536-well | inhibition of corepressor binding, % at 4.78 µM | 320,000 compounds, 0.12% hits | AID 2300;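 active = percent inhibition above the cutoff of mean plus 3 SD of all tested compounds, set per screening campaign, cut at about 20% in these data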
# Target sequence (Q9Y5X4 whole entry, looked up): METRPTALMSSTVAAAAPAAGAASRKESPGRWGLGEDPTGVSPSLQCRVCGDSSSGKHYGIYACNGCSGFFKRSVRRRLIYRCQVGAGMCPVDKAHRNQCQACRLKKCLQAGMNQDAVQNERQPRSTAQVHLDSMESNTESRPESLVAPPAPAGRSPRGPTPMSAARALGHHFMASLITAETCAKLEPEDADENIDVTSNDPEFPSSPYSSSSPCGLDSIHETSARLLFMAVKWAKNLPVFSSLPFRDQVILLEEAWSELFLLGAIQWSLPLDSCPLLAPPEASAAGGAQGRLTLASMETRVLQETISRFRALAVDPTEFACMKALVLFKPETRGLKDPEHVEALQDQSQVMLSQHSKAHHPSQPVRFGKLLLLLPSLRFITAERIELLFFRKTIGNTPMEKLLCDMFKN
#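 Test system: GST-NR2E3 and biotin-RetCOR proteins | Quantity: 1.35 nM GST-tagged NR2E3 final | Medium: Tris pH 7.5 | Also added: 7 nM biotin-RetCOR | Dosing: Compound at 4.8 µM, single dose | Timing: 5 h at 4 °C | Detection: Time-resolved FRET | Read-out basis: Percent inhibition | Benchmarks: Biotin wells as high control, 0.6% DMSO wells as low control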
# T cell HTS = T cell immune modulation candidate | 2C CD8+ T cell-vesicle binding, flow cytometry; active compounds read low | response (vesicle binding), % at 7 µM | 330,000 compounds, 0.068% hits;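 active = response, share of CD8 T cells binding vesicles, and their 90th percentile fluorescence all below set limits, cut at about 80% in these data, passing the limit was not always enough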;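 note: values below 100% mean blocked vesicle binding to the CD8+ T cells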
#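 Incubation: binding step 1.5 h, 37 °C, antibody labelling 20 min, ice; system: murine 2C transgenic CD8+ T lymphocytes; technique: cytometric PE anti-B7-1 and Alexa647 anti-CD8 signals after 1% paraformaldehyde fixation; also added: QL9-charged Drosophila Ld/ICAM-1/B7-1 vesicles; control set: naked versus QL9-loaded vesicles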
# Myeloid diff 2 = compounds promoting myeloid differentiation; ER-HoxA9 myeloid progenitors, lysozyme-GFP differentiation, flow cytometry; AID 624256; calls only at 10 µM; 360,000 compounds, 1% hits;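 active = normalized GFP-positive differentiation at or above the plate's own cutoff, the solvent-only control mean plus 3 SD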;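 note: cells exposed to compound for four days before flow analysis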
# NR2E3 ag-2 = human photoreceptor-specific nuclear receptor agonism. Q9Y5X4. CHO-S Gal4-NCOR/VP16-NR2E3 two-hybrid, luciferase. inhibition of corepressor binding, % at 3.98 µM. 360,000 compounds, 0.35% hits;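 active = inhibition above the mean of all tested compounds plus 3 SD, cut at about 70% in these data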;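 note: higher means lower luciferase signal from less NR2E3 corepressor binding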
# GAA850 FXN act = frataxin GAA850 promoter activation; activation, % at 6 µM; HEK293 lucGAA850 FXN promoter luciferase reporter, 24 h; percent of 10 µM SAHA response; 360,000 compounds, 0.56% hits;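 active = activation above the average of all compounds screened plus 3 SD, cutoff fixed separately per campaign, cut at about 7.5% in these data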
# Hits are given with their value; – = inactive; · = not tested or not shown; + = active, no number.
SMILES,NR2E3 ag-1,T cell HTS,Myeloid diff 2,NR2E3 ag-2,GAA850 FXN act
Cc1cc(N2CCCC2)ccc1/C=N/n1cnnc1,–,–,+,–,–
Cn1c(=O)[nH]c(=O)c2c1nc(Br)n2CCCO,–,–,+,–,–
C=CCN1CC(=O)N2Cc3[nH]c4ccccc4c3C[C@H]2C1=O,–,–,+,–,–
CCOc1cc(NC(=S)NCC2CCCO2)c(OCC)cc1NC(=O)c1ccccc1C (stereo not given),–,–,+,–,–
CCn1cc(C(=O)NC(C)C2CC3CCC2C3)cn1 (stereo not given),–,–,–,–,–
Cc1c(Cl)ccc2c(C(=O)NCCN3CCCCC3)cc(-c3ccccn3)nc12,–,–,–,–,–
O=C(Nc1ccncc1)C1(c2ccccc2)CCCC1,–,–,–,–,–
CCC(=O)N1CCC1(C)C(=O)Nc1nccs1 (stereo not given),·,·,–,–,–
CCc1ccccc1NC(=O)C1CCN(S(C)(=O)=O)CC1,–,–,+,–,–
Cc1ccccc1-c1csc(C(O)c2ccc(F)c(F)c2)n1 (stereo not given),·,·,–,–,–
Cc1ccc(S(=O)(=O)NC(=O)NCCCCNC(=O)NS(=O)(=O)c2ccc(C)cc2)cc1,–,–,–,–,–
COc1ccccc1NC(=O)C(C)OC(=O)CSCC(=O)Nc1cc(C)on1 (stereo not given),–,–,–,–,–
CC(C)(C)S(=O)N1Cc2cc(=O)n(Cc3ccccc3)c(CCO)c2[C@H]1CCO (stereo not given in full),·,·,–,–,–
COc1cc(/C=C(\C#N)C(=O)c2ccc(O)c(O)c2)cc(I)c1O,–,–,+,–,–
COc1ccc(/C=C2\SC(=S)N(CCC(=O)N3CCCCC3)C2=O)cc1,–,–,+,–,–
Cc1ccccc1NC(=O)COC(=O)c1ccc(S(=O)(=O)N2CCCC2)cc1,–,–,+,–,–
Cc1ccc(/C=C/C(=O)Nc2cccc(S(=O)(=O)N3CCOCC3)c2)o1,–,–,+,–,–
Cc1ccc(/C=N/NC(=O)c2nn(C)cc2Cl)cc1,–,–,–,–,–
O=C(N/N=C/C(Cl)=C/c1ccccc1)c1ccccc1F,–,–,–,–,–
Cc1c(C(=O)N(C)Cc2nc3ccccc3c(=O)[nH]2)oc2ccccc12,·,–,+,–,–
Cn1c(=O)oc2cc(S(=O)(=O)NC3CCCCC3)ccc21,–,–,–,–,–
O=S1(=O)N[C@@H](Cc2ccccc2)COc2cc(N3CC[C@H](O)C3)ccc21,·,·,–,–,·
N#Cc1c(N)nc(Sc2ccc(Cl)cc2)c(C#N)c1-c1ccccc1Cl,–,–,+,–,–
Clc1ccc(C2[C@H]3CN(Cc4cccnc4)[C@H](c4ccccc4)C34CC2(c2cccnc2)C4)cn1 (stereo not given in full),–,–,+,–,–
O=C(CCSc1ccc(Cl)cc1)N1CCN(c2ccc(O)cc2)CC1,–,–,+,–,–
SMILES,NR2E3 ag-1,T cell HTS,Myeloid diff 2,NR2E3 ag-2,GAA850 FXN act
COc1ccc(NC(=O)Nn2cnnc2)cc1OC,–,–,–,–,–
CC(C)(C)C1CCN2CCC[C@](c3ccccc3)(C1)C2OCCCO (stereo not given in full),·,·,–,–,·
CCc1ccc(-c2ccc(C(=O)O)cc2)nc1,–,33,–,–,–
CCOC(=O)Nc1ccc2c(COC(=O)C(NS(=O)(=O)c3ccc(Cl)cc3)C(C)O)cc(=O)oc2c1 (stereo not given),·,–,–,–,–
CCN(CC)c1ccc2cc(-c3nnc(-c4ccccc4)o3)c(=O)oc2c1,–,–,+,–,–
Cn1c(=O)c2c(SCC(=O)Nc3nccs3)nc(C3CC3)nc2n(C)c1=O,–,–,+,–,–
C#CCOCCOCCOCCNc1nc(N2CCN(C(=O)CCCCCCCCCCNC(=O)[C@H](CCCCN)n3cc(C[C@@H](C)CC)nn3)CC2)nc(N2CCN(C(=O)CCCCCCCCCCNC(=O)[C@H](CCCCN)n3cc(C[C@@H](C)CC)nn3)CC2)n1,–,–,+,–,–
Cc1ccc(N2CC(C(=O)OCC(=O)Nc3cc(C)on3)CC2=O)c(C)c1 (stereo not given),–,–,+,–,–
Cc1cc(C(=O)O)c2ccccc2n1,–,–,+,–,–
COc1cccc(Nc2ncccc2C(=O)NCc2ccccc2)c1,·,·,+,–,–
COc1ccc(CNC(=O)C2CCCN(C(=O)Nc3ccc(OC)cc3)C2)cc1 (stereo not given),–,–,–,–,–
Cc1nnc(N2C(=O)C(O)=C(C(=O)c3ccco3)C2c2ccc(F)cc2)s1 (stereo not given),–,–,–,–,–
O=C(COC(=O)CNC(=O)c1cccc([N+](=O)[O-])c1)NCc1ccco1,–,–,+,–,–
